# Activity calls are given as the source filed them.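 The calls were made as follows, unless noted: active = GFP response above 150% of the DMSO level; inconclusive = fewer than 70 events counted for a yeast strain; inactive = the rest.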
# Key:
# [1] = RPL19A-GFP modulators, yeast TOR pathway, confirmation, cell-based, S. cerevisiae, flow cytometry, cherry picks, mother/daughter gates (AID 2270;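 active = GFP response below 50% of the DMSO control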); conditions: S. cerevisiae RPL19A-GFP strain, 3 h, at 10 µM, stronger effect = lower value, 100 = same GFP as DMSO wells
# [2] = LAP4-GFP expression modulators in yeast, confirmation, cell-based, cherry picks, flow cytometry, mother/daughter gates (AID 2271;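 active = GFP response above 150% of the DMSO control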;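 also: ratio of sample to DMSO plate mean so 100% equals DMSO level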); conditions: S. cerevisiae LAP4-GFP strain, 3 h, at 10 µM, stronger effect = higher value, 100 means same as DMSO control
# Procedure, shortened: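 System: GFP-fusion yeast strain | Input: Yeast cells seeded at OD600 of 0.2 | Technique: HT flow cytometry, GFP fluorescence channel | Read-out: % GFP response vs DMSO | Dosing: Single test-compound dose, 10 µM final | Controls: Positive rapamycin (400 ng/mL), negative DMSO | Times: 3 h treatment at 30 °C with rotation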
# [3] = modulators of MEP2-GFP levels in yeast, confirmation, S. cerevisiae, flow cytometry GFP, cherry picks (AID 2272;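 active = GFP response above 150% of the DMSO control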;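 also: ratio of well signal to plate DMSO mean so 100% equals DMSO level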); conditions: S. cerevisiae MEP2-GFP strain, 3 h, at 10 µM, stronger effect = higher value
# [4] = AGP1-GFP expression modulators, hit retest, confirmation, cell-based, flow cytometry, S. cerevisiae, cherry picks (AID 2273);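 also: median GFP channel fluorescence over the whole cell population gate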; conditions: S. cerevisiae AGP1-GFP strain, 3 h, at 10 µM
# [5] = modulators of CIT2-GFP expression in yeast, confirmation, S. cerevisiae, GFP fusion, cherry picks, mother/daughter gates (AID 2274); conditions: S. cerevisiae CIT2-GFP strain, flow cytometry, 3 h, at 10 µM, stronger effect = higher value
# [6] = measured here: daughter cell gate
# [7] = measured here: mother cell gate
# [8] = measured here: daughter cell gate response
# [9] = measured here: mother cell gate response
SMILES,GFP response vs DMSO [1],"GFP response vs DMSO [1, 6] [%]","GFP response vs DMSO [1, 7] [%]",GFP response relative to DMSO [2],"GFP response relative to DMSO [2, 8] [%]","GFP response relative to DMSO [2, 9] [%]",GFP response vs DMSO [3],"GFP response, % of DMSO [4]","GFP response, % of DMSO [5]","GFP response, % of DMSO [5, 6] [%]","GFP response, % of DMSO [5, 7] [%]"
COc1ccc(/C=C/C(=O)C2C(=O)C=C(C)OC2=O)cc1O (configuration not stated),101% (inactive),102,101,123% (inactive),118,125,112% (inactive),101% (inactive),101% (inactive),104,96.8
O=C(OCCCOC(=O)c1ccc(Br)o1)c1ccc(Br)o1,98.2% (inactive),95.3,98,108% (inactive),108,109,103% (inactive),102% (inactive),97.2% (inactive),97.6,97.1
COc1ccc(C(=O)/C=C2/C(=O)Nc3ccccc32)cc1OC,98.2% (inactive),98.8,99.3,97.7% (inactive),96.5,97.5,99.5% (inactive),97.5% (inactive),95% (inactive),94.6,93.3
CCc1noc(C)c1C(=O)Nc1nc(-c2ccc(Cl)cc2Cl)c(C)s1,98.8% (inactive),99.1,98.8,98.8% (inactive),99.3,97.5,99.5% (inactive),102% (inactive),96.4% (inactive),96.4,94.5
COc1ccc(-n2c(N)c(C(=O)Nc3c(C)n(C)n(-c4ccccc4)c3=O)c3nc4ccccc4nc32)cc1,97.4% (inactive),94.4,98.1,99.5% (inactive),99.1,99.4,103% (inactive),102% (inactive),94.4% (inactive),93.8,94.4
O=C(O)c1ccc(SCc2cnc(Cl)s2)cc1,104% (inactive),96.7,103,116% (inactive),99,112,110% (inactive),114% (inactive),108% (inactive),101,104
CCOC(=O)C1(Cc2ccccc2Cl)CCN(C(=O)CCn2ccnc2C)CC1,96.6% (inactive),97.3,97.2,101% (inactive),104,99.5,99.5% (inactive),100% (inactive),97.8% (inactive),98.3,98
Cc1ccsc1C(=O)N(Cc1nnc(-c2ccccc2Cl)o1)C1CC1,95.8% (inactive),97.3,95.2,98.9% (inactive),96,100,103% (inactive),102% (inactive),100% (inactive),99.3,99.3
O=C(Nc1ccccc1O)c1ccc(Cl)cc1,96.8% (inactive),95.6,96.6,98.7% (inactive),100,100,102% (inactive),97.8% (inactive),100% (inactive),99.7,98.7
Cc1[nH]n(-c2ncc(-c3ccccc3)s2)c(=O)c1C(c1ccc(Cl)cc1)C(C#N)C#N (configuration not stated),94.5% (inactive),98.1,91.6,156% (active),136,159,106% (inactive),100% (inactive),95.8% (inactive),101,89.3
CCOc1cc(/C=N/Nc2nc(C)cc(=O)[nH]2)ccc1O,102% (inactive),102,100,89% (inactive),87.9,90.1,104% (inactive),100% (inactive),106% (inactive),106,103
O=C(O)CSC1CC(=O)N(c2cccc(Cl)c2)C1=O (configuration not stated),96.7% (inactive),97.3,94.6,104% (inactive),101,104,110% (inactive),101% (inactive),104% (inactive),105,104
CCN1CCN(C(=O)C2CCN(c3nnc(C)c4c(C)n(-c5ccc(C)cc5)nc34)CC2)CC1,97.2% (inactive),96.5,97.8,102% (inactive),101,101,104% (inactive),106% (inactive),99.3% (inactive),102,98
Cc1cccn2c(=O)c(/C=C(\C#N)C(=O)NCc3ccco3)c(N3CCCC(C)C3)nc12 (configuration not stated),99.8% (inactive),99.1,99.5,96.1% (inactive),96.6,97.2,98.8% (inactive),101% (inactive),99.7% (inactive),100,99.7
O=C(COc1ccccc1[N+](=O)[O-])Nc1ccc(NC(=O)c2cc3ccccc3o2)cc1,100% (inactive),98.9,99.3,88.7% (inactive),92,88.9,103% (inactive),99.8% (inactive),92.2% (inactive),92.1,91.8
O=C(O)Cc1csc(-c2cccc(Oc3ccccc3)c2)n1,100% (inactive),97.8,101,105% (inactive),98.7,106,100% (inactive),95.4% (inactive),93.9% (inactive),93.2,93.4
O=C1CC(Sc2nnnn2C2CCCCC2)C(=O)N1c1ccccc1 (configuration not stated),94.3% (inactive),95.5,94.8,107% (inactive),104,107,97.5% (inactive),99.3% (inactive),95% (inactive),94.6,93.3

# — PubChem BioAssay
